Data from ChEMBL document CHEMBL2021856 (ACS Med Chem Lett, 2011).

Legend:
Assay type in all cases: functional, cell-based; call rule not given here
[1] = target: T1, 5-hydroxytryptamine receptor 2B (Homo sapiens, UniProt P41595); test: Agonist activity at human 5HT2B receptor expressed in HEK293 cells assessed as calcium flux measured every sec for 3 mins by FLIPR assay
[2] = target: T2, 5-hydroxytryptamine receptor 2C (Homo sapiens, UniProt P28335); test: Agonist activity at human 5HT2C receptor expressed in HEK293 cells assessed as calcium flux measured every sec for 3 mins by FLIPR assay
T2 sequence (P28335 whole entry): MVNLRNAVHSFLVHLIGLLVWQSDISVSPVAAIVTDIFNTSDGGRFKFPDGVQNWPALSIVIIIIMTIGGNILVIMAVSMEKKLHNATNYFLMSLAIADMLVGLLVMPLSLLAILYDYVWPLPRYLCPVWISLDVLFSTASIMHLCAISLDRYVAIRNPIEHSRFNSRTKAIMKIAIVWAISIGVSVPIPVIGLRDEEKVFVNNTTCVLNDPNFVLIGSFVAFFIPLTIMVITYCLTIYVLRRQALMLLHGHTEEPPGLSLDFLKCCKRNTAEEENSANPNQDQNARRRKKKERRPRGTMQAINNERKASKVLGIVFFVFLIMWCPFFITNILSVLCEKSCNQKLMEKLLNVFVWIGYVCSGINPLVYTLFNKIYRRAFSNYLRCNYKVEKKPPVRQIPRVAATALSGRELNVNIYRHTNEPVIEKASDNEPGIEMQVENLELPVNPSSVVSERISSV

[3] = target: T3, 5-hydroxytryptamine receptor 2A (Homo sapiens, UniProt P28223); test: Agonist activity at human 5HT2A receptor expressed in HEK293 cells assessed as calcium flux measured every sec for 3 mins by FLIPR assay
[4] = target: T4, 5-hydroxytryptamine receptor 2C (Homo sapiens) (UniProt P28335); test: Agonist activity at human 5HT2C receptor expressed in HEK293 cells assessed as calcium flux measured every sec for 3 mins by FLIPR assay relative to 5HT
T4 sequence (whole entry): T2 sequence (P28335 whole entry)
How it was run: (§1)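 Calcium flux (Gαq-mediated) in HEK-293 cells stably expressing human 5-HT2A, 5-HT2B or 5-HT2C (INI isoform). […] Racemic trans mixtures were tested unless otherwise stated.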

[5] = target: T3, 5-hydroxytryptamine receptor 2A; test: Agonist activity at human 5HT2A receptor expressed in HEK293 cells assessed as calcium flux measured every sec for 3 mins by FLIPR assay relative to 5HT; how it was run: as §1
[6] = target: T1, 5-hydroxytryptamine receptor 2B; test: Agonist activity at human 5HT2B receptor expressed in HEK293 cells assessed as calcium flux measured every sec for 3 mins by FLIPR assay relative to 5HT; how it was run: as §1

T3 sequence (P28223 whole entry): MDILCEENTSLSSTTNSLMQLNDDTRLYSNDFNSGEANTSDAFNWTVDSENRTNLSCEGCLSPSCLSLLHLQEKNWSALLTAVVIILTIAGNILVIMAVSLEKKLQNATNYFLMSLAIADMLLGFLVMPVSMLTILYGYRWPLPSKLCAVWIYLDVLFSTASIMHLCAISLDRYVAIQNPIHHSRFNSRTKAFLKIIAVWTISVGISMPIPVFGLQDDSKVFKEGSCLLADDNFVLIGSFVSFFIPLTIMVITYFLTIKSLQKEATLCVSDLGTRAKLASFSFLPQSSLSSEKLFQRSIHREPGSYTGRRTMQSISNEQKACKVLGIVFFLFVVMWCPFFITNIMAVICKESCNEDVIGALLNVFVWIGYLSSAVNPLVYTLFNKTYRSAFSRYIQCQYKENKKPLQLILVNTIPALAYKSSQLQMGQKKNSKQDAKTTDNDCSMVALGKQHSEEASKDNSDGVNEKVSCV
T1 sequence (P41595 whole entry): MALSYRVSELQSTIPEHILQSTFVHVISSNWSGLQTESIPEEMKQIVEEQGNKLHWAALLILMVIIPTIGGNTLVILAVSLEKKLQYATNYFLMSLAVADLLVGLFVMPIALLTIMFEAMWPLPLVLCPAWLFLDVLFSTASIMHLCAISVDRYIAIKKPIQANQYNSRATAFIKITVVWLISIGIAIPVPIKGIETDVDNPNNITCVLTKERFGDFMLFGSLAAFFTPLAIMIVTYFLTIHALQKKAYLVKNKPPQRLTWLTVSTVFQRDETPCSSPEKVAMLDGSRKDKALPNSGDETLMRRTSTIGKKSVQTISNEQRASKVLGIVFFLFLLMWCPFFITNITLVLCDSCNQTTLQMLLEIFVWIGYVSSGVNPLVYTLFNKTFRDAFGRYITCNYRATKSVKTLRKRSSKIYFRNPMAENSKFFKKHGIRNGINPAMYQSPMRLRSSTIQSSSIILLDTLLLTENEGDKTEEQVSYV

Row | Compound | EC50 ([1]; hek293) | EC50 ([2]; read-out: EC50) | EC50 ([3]; hek293) | Emax [4] | EC50 ([1]; read-out: EC50) | Emax [5] | EC50 ([3]; read-out: EC50) | Emax [6] | EC50 ([2]; hek293)
1 | COc1ccc(-c2ccccc2C)cc1[C@H]1C[C@@H]1CN.Cl (racemic) | Not Active | 3470 nM | Not Active | 67% |  |  |  |  | 
2 | CCOc1ccccc1[C@H]1C[C@@H]1CN (racemic) |  | 18 nM |  | 99% | 331 nM | 64% | 3020 nM | 48% | 
3 | COc1ccc(-c2ccccc2)cc1[C@H]1C[C@@H]1CN.Cl (racemic) | Not Active | 3800 nM | Not Active | 64% |  |  |  |  | 
4 | CCCCc1ccc(-c2ccc(OC)c([C@H]3C[C@@H]3CN)c2)cc1.Cl (racemic) | Not Active |  | Not Active |  |  |  |  |  | Not Active
5 | COc1ccc(-c2ccccc2F)cc1[C@H]1C[C@@H]1CN.Cl (racemic) | Not Active | 3310 nM | Not Active | 69% |  |  |  |  | 
6 | Cl.NC[C@H]1C[C@@H]1c1ccccc1OCC1CCC1 (racemic) | Not Active | 1210 nM | Not Active | 31% |  |  |  |  | 
7 | COc1ccc(-c2ccc(C)cc2)cc1[C@H]1C[C@@H]1CN.Cl (racemic) | Not Active |  | Not Active |  |  |  |  |  | Not Active
8 | Cl.NC[C@H]1C[C@@H]1c1ccccc1OCc1ccccc1 (racemic) |  | 304 nM | Not Active | 74% | 1080 nM |  |  | 20% | 
9 | NC[C@H]1C[C@@H]1c1ccccc1OCC1CC1 |  |  |  | 61% |  |  |  |  | 
10 | CC(C)COc1ccccc1[C@H]1C[C@@H]1CN.Cl (racemic) | Not Active | 254 nM | Not Active | 84% |  |  |  |  | 
11 | Cl.NC[C@H]1C[C@@H]1c1ccccc1OCC1CC1 (racemic) | Not Active |  | Not Active |  |  |  |  |  | 
12 | COc1ccc(-c2cccc(F)c2)cc1[C@H]1C[C@@H]1CN.Cl (racemic) | Not Active | 7240 nM | Not Active | 59% |  |  |  |  | 
13 | Cl.NC[C@H]1C[C@@H]1c1ccccc1OCC1CCCCC1 (racemic) | Not Active |  | Not Active |  |  |  |  |  | Not Active
14 | COc1ccc(-c2ccc(F)cc2)cc1[C@H]1C[C@@H]1CN.Cl (racemic) | Not Active | 2190 nM | Not Active | 83% |  |  |  |  | 
15 | Cl.NC[C@@H]1C[C@H]1c1ccccc1OCC1CC1 | Not Active | 978 nM | Not Active | 51% |  |  |  |  | 
16 | CCCCCOc1ccccc1[C@H]1C[C@@H]1CN.Cl (racemic) | Not Active |  | Not Active |  |  |  |  |  | Not Active
17 | Cc1ccc(OCC(C)C)c([C@H]2C[C@@H]2CN)c1.Cl (racemic) | Not Active |  | Not Active |  |  |  |  |  | Not Active
18 | NC[C@H]1C[C@@H]1c1cc(F)ccc1OCC1CC1 |  | 21 nM |  |  | 289 nM |  | 894 nM |  | 
19 | NC[C@H]1C[C@@H]1c1ccccc1OCC1CC1 (racemic) |  |  |  | 60% |  |  |  |  | 
20 | CCCCOc1ccc(C)cc1[C@H]1C[C@@H]1CN.Cl (racemic) | Not Active |  | Not Active |  |  |  |  |  | Not Active
21 | CCCOc1ccccc1[C@H]1C[C@@H]1CN.Cl (racemic) |  | 24 nM | Not Active | 70% | 304 nM |  |  | 16% | 
22 | COc1ccc(-c2cccc(C)c2)cc1[C@H]1C[C@@H]1CN.Cl (racemic) | Not Active | 8710 nM | Not Active | 69% |  |  |  |  | 
